Results from ChEMBL document CHEMBL2034978, “Synthesis and evaluation of curcumin-related compounds for anticancer activity” (Eur J Med Chem, 2012).
pIC50: −log10 of the molar value. The source made the active and inactive calls. The rule behind the calls is not given here.

Tests used:
[1] = tested on: PANC-1; assay: Cytotoxicity against human PANC1 cells after 72 hrs by MTT assay; format: functional, cell-based; details: PANC-1, 72 h
How it was run: (§1)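 Seeded at 0.2 × 10⁵ cells/ml, grown 24 h, then exposed 72 h to a range of concentrations (upper limit 30). MTT read-out: formazan dissolved in DMSO, absorbance at 540 nm, growth expressed as percent of DMSO-treated cells.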

[2] = tested on: PC-3; assay: Cytotoxicity against human PC3 cells after 72 hrs by MTT assay; format: functional, cell-based; details: PC-3, 72 h; how it was run: as §1
[3] = tested on: HT-29; assay: Cytotoxicity against human HT-29 cells after 72 hrs by MTT assay; format: functional, cell-based; details: HT-29, 72 h; how it was run: as §1
[4] = tested on: PC-3; assay: Induction of apoptosis in human PC3 cells at <1 uM after 96 hrs by morphology analysis; format: functional, cell-based
[5] = tested on: PC-3; assay: Ratio of curcumin IC50 to compound IC50 for human PC3 cells; format: functional
How it was run: (§2)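 Curcumin served as positive control in each incubation, with its growth-inhibition data averaged across experiments.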

[6] = biological target: Mitogen-activated protein kinase; ERK1/ERK2 (Homo sapiens) (UniProt P27361+P28482); assay: Inhibition of ERK1/2 phosphorylation in human PC3 cells at 0.5 uM after 24 hrs by Western blotting relative to beta-actin; format: cell-based; details: PC-3
Chain of Mitogen-activated protein kinase; ERK1/ERK2 (Homo sapiens) (P27361 whole entry, looked up): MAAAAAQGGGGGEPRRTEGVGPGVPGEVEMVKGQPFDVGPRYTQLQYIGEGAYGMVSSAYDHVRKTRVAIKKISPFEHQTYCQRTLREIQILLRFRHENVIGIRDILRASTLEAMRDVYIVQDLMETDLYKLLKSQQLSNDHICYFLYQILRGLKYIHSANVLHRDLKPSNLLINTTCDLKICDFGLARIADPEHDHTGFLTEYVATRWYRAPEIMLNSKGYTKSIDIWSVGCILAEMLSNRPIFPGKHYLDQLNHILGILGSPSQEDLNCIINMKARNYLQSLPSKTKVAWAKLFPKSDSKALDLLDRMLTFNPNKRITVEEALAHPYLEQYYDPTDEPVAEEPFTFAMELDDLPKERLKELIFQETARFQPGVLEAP
Chain of Mitogen-activated protein kinase; ERK1/ERK2 (Homo sapiens) (P28482 whole entry, looked up): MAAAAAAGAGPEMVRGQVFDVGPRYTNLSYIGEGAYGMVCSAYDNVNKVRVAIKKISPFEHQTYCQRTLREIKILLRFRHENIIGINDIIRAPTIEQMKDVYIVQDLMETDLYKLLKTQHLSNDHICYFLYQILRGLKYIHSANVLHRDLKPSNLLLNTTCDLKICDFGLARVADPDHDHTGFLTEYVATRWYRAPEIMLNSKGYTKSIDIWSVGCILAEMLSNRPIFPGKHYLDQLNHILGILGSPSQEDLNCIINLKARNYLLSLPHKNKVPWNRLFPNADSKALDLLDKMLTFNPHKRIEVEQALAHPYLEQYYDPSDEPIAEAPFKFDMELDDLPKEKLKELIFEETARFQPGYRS
How it was run: (§3)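 PC-3 cells were seeded at 1 × 10⁵ cells/ml in 100 mm dishes, grown 24 h, then treated 24 h. Cells were lysed in Tris-HCl pH 7.4 buffer containing NaF, pyrophosphate, orthovanadate and Triton X-100, and lysates cleared at 12,000×g. Blots on PVDF were probed with anti-phospho-Akt or anti-phospho-Erk1/2, detected by ECL, quantified by optical density and normalized to β-actin.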

[7] = tested on: PANC-1; assay: Ratio of curcumin IC50 to compound IC50 for human PANC1 cells; format: functional; how it was run: as §2
[8] = tested on: PC-3; assay: Inhibition of Akt phosphorylation in human PC3 cells at 0.5 uM after 24 hrs by Western blotting relative to beta-actin; format: cell-based; how it was run: as §3
[9] = tested on: HT-29; assay: Ratio of curcumin IC50 to compound IC50 for human HT-29 cells; format: functional; how it was run: as §2

Structure (SMILES) | pIC50 [1] | pIC50 [2] | pIC50 [3] | Activity [4] | Ratio IC50 [5] | inhibition [6] | Ratio IC50 [7] | inhibition [8] | Ratio IC50 [9]
O=C1/C(=C/c2ccc(Cl)cc2)CNC/C1=C\c1ccc(Cl)cc1 | 5.43 | 5.44 | 5.20 |  |  |  |  |  | 
O=C1/C(=C/c2ccc(O)cc2)CC/C1=C\c1ccc(O)cc1 | < 4.52 | 4.64 | 4.67 |  |  |  |  |  | 
O=C(/C=C/c1ccc(Br)cc1)/C=C/c1ccc(Br)cc1 | 4.68 | 4.64 | 4.85 |  |  |  |  |  | 
COc1cc(/C=C/C(=O)/C=C/c2cc(OC)c(OC)c(OC)c2)cc(OC)c1OC | 5.47 | 5.33 | 5.77 |  |  |  |  |  | 
COc1cc(C=C2CSCC(=Cc3cc(OC)c(O)c(OC)c3)C2=O)cc(OC)c1O | 5.66 | 5.95 | 5.76 |  |  |  |  |  | 
COc1ccc(C=C2CSCC(=Cc3ccc(OC)cc3)C2=O)cc1 | 4.96 | 5.07 | 5.10 |  |  |  |  |  | 
O=C1/C(=C/c2ccc(F)cc2)CNC/C1=C\c1ccc(F)cc1 | 5.50 | 5.54 | 5.49 |  |  |  |  |  | 
O=C1/C(=C/c2ccsc2)CSC/C1=C\c1ccsc1 | 5.13 | 5.38 | 5.17 |  |  |  |  |  | 
O=C1/C(=C/c2ccccn2)CC/C1=C\c1ccccn1 | 5.28 | 5.53 | 5.27 |  |  |  |  |  | 
O=C(/C=C/c1ccc(O)cc1)/C=C/c1ccc(O)cc1 | 4.87 | 5.01 | 5.03 |  |  |  |  |  | 
O=C(/C=C/c1ccc(F)cc1)/C=C/c1ccc(F)cc1 | 4.90 |  | 5.03 |  |  |  |  |  | 
O=C1/C(=C/c2ccc(Br)cc2)CNC/C1=C\c1ccc(Br)cc1 | 5.69 | 5.71 | 5.38 |  |  |  |  |  | 
O=C1/C(=C/c2ccncc2)COC/C1=C\c1ccncc1 | 5.53 | 5.74 | 5.38 |  |  |  |  |  | 
O=C1/C(=C/c2ccccn2)COC/C1=C\c1ccccn1 | 5.49 | 5.73 | 5.48 |  |  |  |  |  | 
COc1ccc(/C=C2\CC/C(=C\c3ccc(OC)cc3)C2=O)cc1 | < 4.52 | 4.59 | 4.64 |  |  |  |  |  | 
O=C1/C(=C/c2ccc(Cl)cc2)CC/C1=C\c1ccc(Cl)cc1 | 4.64 | 4.60 | 4.80 |  |  |  |  |  | 
O=C1/C(=C/c2ccsc2)CCC/C1=C\c1ccsc1 | 4.76 | 4.84 | 4.76 |  |  |  |  |  | 
COc1cc(/C=C2\COC/C(=C\c3cc(OC)c(O)c(OC)c3)C2=O)cc(OC)c1O | 5.76 | 6.04 | 5.84 |  |  |  |  |  | 
O=C1/C(=C/c2ccc(O)cc2)CCC/C1=C\c1ccc(O)cc1 | 4.88 | 4.88 | 4.93 |  |  |  |  |  | 
O=C1/C(=C/c2ccc(O)cc2)COC/C1=C\c1ccc(O)cc1 | 4.96 | 5.14 | 5.41 |  |  |  |  |  | 

Structure (SMILES) | pIC50 [1] | pIC50 [2] | pIC50 [3] | Activity [4] | Ratio IC50 [5] | inhibition [6] | Ratio IC50 [7] | inhibition [8] | Ratio IC50 [9]
O=C1/C(=C/c2ccncc2)CSC/C1=C\c1ccncc1 | 5.94 | 6.15 | 5.89 |  |  |  |  |  | 
COc1cc(/C=C2\CCC/C(=C\c3cc(OC)c(O)c(OC)c3)C2=O)cc(OC)c1O | 5.58 | 5.38 | 5.57 |  |  |  |  |  | 
COc1ccc(/C=C2\CC/C(=C\c3ccc(OC)c(OC)c3OC)C2=O)c(OC)c1OC | 4.64 | 4.73 | 4.70 |  |  |  |  |  | 
O=C(/C=C/c1ccc(O)c(O)c1)/C=C/c1ccc(O)c(O)c1 | 4.87 | 5.05 | 5.04 |  |  |  |  |  | 
O=C1/C(=C/c2cccnc2)CSC/C1=C\c1cccnc1 | 6.29 | 6.02 | 6.10 | Active | 21 | Active | 45 | inactive | 27
O=C1/C(=C/c2ccccn2)CCC/C1=C\c1ccccn1 | 5.89 | 5.89 | 5.84 |  |  |  |  |  | 
COc1ccc(/C=C2\CCC/C(=C\c3ccc(OC)c(OC)c3)C2=O)cc1OC | 5.35 | 5.28 | 5.40 |  |  |  |  |  | 
O=C1/C(=C/c2cccnc2)CCC/C1=C\c1cccnc1 | 5.60 | 5.67 | 5.70 |  |  |  |  |  | 
COc1cc(/C=C/C(=O)/C=C/c2ccc(O)c(OC)c2)ccc1O | 5.34 | 5.38 | 5.53 |  |  |  |  |  | 
O=C1/C(=C/c2cccnc2)COC/C1=C\c1cccnc1 | 6.01 | 5.66 | 5.74 |  |  |  |  |  | 
O=C1/C(=C/c2ccsc2)CC/C1=C\c1ccsc1 | 4.56 | 4.64 | 4.71 |  |  |  |  |  | 
COc1ccc(/C=C2\CC/C(=C\c3ccc(OC)c(OC)c3)C2=O)cc1OC | 4.86 | 5.03 | 4.87 |  |  |  |  |  | 
O=C1/C(=C/c2cccnc2)CC/C1=C\c1cccnc1 | 5.21 | 5.16 | 5.26 |  |  |  |  |  | 
COc1ccc(/C=C/C(=O)/C=C/c2ccc(OC)c(OC)c2)cc1OC | 5.47 | 5.53 | 5.66 |  |  |  |  |  | 
O=C1/C(=C/c2ccc(Br)cc2)CC/C1=C\c1ccc(Br)cc1 | 4.60 | < 4.52 | 4.70 |  |  |  |  |  | 
COc1cc(/C=C/C(=O)/C=C/c2cc(OC)c(O)c(OC)c2)cc(OC)c1O | 5.65 | 5.47 | 5.65 |  |  |  |  |  | 
COc1ccc(C=C2CSCC(=Cc3ccc(OC)c(OC)c3OC)C2=O)c(OC)c1OC | 5.33 | 5.42 | 5.54 |  |  |  |  |  | 
O=C1/C(=C/c2ccncc2)CC/C1=C\c1ccncc1 | 5.10 | 5.25 | 5.12 |  |  |  |  |  | 
O=C1/C(=C/c2ccccn2)CSC/C1=C\c1ccccn1 | 6.15 | 6.28 | 6.12 | Active | 21 | Active | 21 | inactive | 21
COc1ccc(/C=C2\CCC/C(=C\c3ccc(OC)cc3)C2=O)cc1 | 4.80 | 4.91 | 4.86 |  |  |  |  |  | 

Structure (SMILES) | pIC50 [1] | pIC50 [2] | pIC50 [3] | Activity [4] | Ratio IC50 [5] | inhibition [6] | Ratio IC50 [7] | inhibition [8] | Ratio IC50 [9]
COc1cc(/C=C2\CC/C(=C\c3cc(OC)c(O)c(OC)c3)C2=O)cc(OC)c1O | 5.02 | 5.00 | 5.11 |  |  |  |  |  | 
O=C1/C(=C/c2ccsc2)COC/C1=C\c1ccsc1 | 4.97 | 5.18 | 5.05 |  |  |  |  |  | 
COc1ccc(/C=C2\CCC/C(=C\c3ccc(OC)c(OC)c3OC)C2=O)c(OC)c1OC | 4.94 | 5.09 | 5.15 |  |  |  |  |  | 
COc1cc(/C=C2\CCC/C(=C\c3cc(OC)c(OC)c(OC)c3)C2=O)cc(OC)c1OC | 5.02 | 5.21 | 5.37 |  |  |  |  |  | 
O=C1/C(=C/c2ccncc2)CCC/C1=C\c1ccncc1 | 5.66 | 5.67 | 5.63 |  |  |  |  |  | 
O=C1/C(=C/c2ccc(F)cc2)CCC/C1=C\c1ccc(F)cc1 | 4.98 | 4.93 | 5.12 |  |  |  |  |  | 
COc1ccc(/C=C2\COC/C(=C\c3ccc(OC)c(OC)c3OC)C2=O)c(OC)c1OC | 5.57 | 5.56 | 5.61 |  |  |  |  |  | 
COc1cc(/C=C2\CC/C(=C\c3cc(OC)c(OC)c(OC)c3)C2=O)cc(OC)c1OC | 4.73 | 4.78 | 4.90 |  |  |  |  |  | 
COc1ccc(/C=C/C(=O)/C=C/c2ccc(OC)c(OC)c2OC)c(OC)c1OC | 5.04 | 5.23 | 5.29 |  |  |  |  |  | 
COc1ccc(/C=C/C(=O)/C=C/c2ccc(OC)cc2)cc1 | 4.85 | 4.95 | 4.95 |  |  |  |  |  | 
O=C1/C(=C/c2ccc(Cl)cc2)CCC/C1=C\c1ccc(Cl)cc1 | 4.93 | 4.95 | 5.11 |  |  |  |  |  | 
O=C(/C=C/c1ccc(Cl)cc1)/C=C/c1ccc(Cl)cc1 | 4.85 | 4.78 | 4.96 |  |  |  |  |  | 
COc1cc(/C=C2\COC/C(=C\c3cc(OC)c(OC)c(OC)c3)C2=O)cc(OC)c1OC | 6.28 | 6.57 | 6.80 | Active | 72 | Active | 46 | Active | 117
O=C1C(=Cc2ccc(O)cc2)CSCC1=Cc1ccc(O)cc1 | 4.92 | 5.08 | 5.37 |  |  |  |  |  | 
COc1cc(/C=C/C(=O)CC(=O)/C=C/c2ccc(O)c(OC)c2)ccc1O [CURCUMIN] | 4.63 | 4.71 | 4.73 | inactive |  | inactive |  | inactive | 
COc1ccc(/C=C2\COC/C(=C\c3ccc(OC)cc3)C2=O)cc1 | 5.12 | 5.21 | 5.22 |  |  |  |  |  | 
O=C1/C(=C/c2ccc(Br)cc2)CCC/C1=C\c1ccc(Br)cc1 | 4.91 | 4.87 | 5.04 |  |  |  |  |  | 
COc1cc(/C=C2\CCC/C(=C\c3ccc(O)c(OC)c3)C2=O)ccc1O [CYCLOVALONE] | 5.35 | 5.23 | 5.43 |  |  |  |  |  | 
O=C1/C(=C/c2ccc(F)cc2)CC/C1=C\c1ccc(F)cc1 | 4.71 | 4.72 | 4.84 |  |  |  |  |  | 
COc1cc(/C=C2\CC/C(=C\c3ccc(O)c(OC)c3)C2=O)ccc1O | 4.81 | 4.81 | 5.01 |  |  |  |  |  | 
